Assay results as given in ChEMBL document CHEMBL1151957, “Design and synthesis of novel C14-hydroxyl substituted triptolide derivatives as potential selective antitumor agents” (J Med Chem, 2009).
Calls of active or inactive are those of the source. The calls are words filed in the database; no cut-off is given here.

What was measured:
SK-OV-3 [1] = assay: Cytotoxicity against human SKOV3 cells by SRB assay; assay type: functional, cell-based
Outline: (§1)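 Cells grown in RPMI 1640 with 10% heat-inactivated FBS, 2 mmol/L glutamine, 10 mmol/L HEPES pH 7.4, 5% CO2, 37 °C; MCF-7/ADR also given 1 mmol/L pyruvate and 0.01 mg/mL insulin. Treated in triplicate with graded concentrations for 72 h at 37 °C, read by SRB. IC50 (50% growth inhibition vs control) by logit method; three independent experiments.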

MDA-MB-468 [2] = assay: Cytotoxicity against human MDA-MB-468 cells by SRB assay; assay type: functional, cell-based; outline: as §1
PC-3 [3] = assay: Cytotoxicity against human PC3 cells by SRB assay; assay type: functional, cell-based; outline: as §1
K562 [4] = assay: Cytotoxicity against human K562 cells after 72 hrs by MTT assay; assay type: functional, cell-based; settings: K562, 72 h
Outline: (§2)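 Cells grown at 37 °C in 5% CO2 in RPMI 1640 with 10% heat-inactivated FBS, glutamine, antibiotics and HEPES; MCF-7 medium also had sodium pyruvate and insulin. Cells in 96-well plates were treated in triplicate with graded concentrations for 72 h at 37 °C. Read-out was MTT for leukemia lines and SRB for solid-tumor lines. IC50 was set relative to control by the logit method, as mean ± SD of three independent experiments.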

[5] = Cytotoxicity against multidrug-resistant human K562/A02 cells by MTT assay
MCF7 [6] = assay: Resistant factor, ratio of IC50 for multidrug-resistant human MCF7/ADR cells to IC50 for human MCF7 cells; assay type: functional
Outline: (§3)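 Resistance factor is the IC50 in the MDR line divided by the IC50 in its parental line. Both come from 72 h growth-inhibition assays: MTT for the leukemia pair, SRB for the solid-tumor pairs.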

U-251 = assay: Cytotoxicity against human U251 cells after 72 hrs […]; assay type: functional, cell-based; settings: U-251, 72 h; outline: as §2
Mus musculus [7] = assay: Toxicity in BALB/cA nu/nu mouse assessed as change in liver gross anatomy at 1 to 4 mg/kg, po; assay type: organism-based; set-up: dose 1-4 mg/kg, route oral; settings: in vivo
Outline: (§4)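 Female-unspecified BALB/cA nu/nu mice, 4-5 weeks old, carried sc 1 mm³ tumor fragments in the right flank. At 100-200 mm³, mice were randomized six per group and given compound po daily in vehicle, with vehicle-only controls, over about 21 days. Endpoints were deaths, systemic toxicity, body weight, and gross anatomy of liver and kidney.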

SMMC-7721 [8] = assay: Cytotoxicity against human SMMC7721 cells after 72 hrs […]; assay type: functional, cell-based; settings: SMMC-7721, 72 h; outline: as §2
HCT-116 = assay: Cytotoxicity against human HCT116 cells after 72 hrs […]; assay type: functional, cell-based; settings: HCT-116, 72 h; outline: as §2
MKN-28 = assay: Cytotoxicity against human MKN28 cells after 72 hrs […]; assay type: functional, cell-based; settings: MKN-28, 72 h; outline: as §2
A549 = assay: Cytotoxicity against human A549 cells after 72 hrs by SRB assay; settings: A549, 72 h
[9] = Cytotoxicity against human SW1116 cells after 72 hrs by […]; assay type: functional, cell-based; settings: SW 1116, 72 h; outline: as §2
Mus musculus [10] = assay: Toxicity in BALB/cA nu/nu mouse assessed as change in kidney gross anatomy at 1 to 4 mg/kg, po; assay type: organism-based; set-up: dose 1-4 mg/kg, route oral; settings: in vivo; outline: as §4
MDR = assay: Cytotoxicity against multidrug-resistant human KB/VCR cells by SRB assay in presence of MDR reversing agent verapamil; assay type: functional, cell-based
Outline: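 KB/VCR cells exposed to test agents together with the MDR reversal agent verapamil. Growth inhibition was read by SRB assay after 72 h treatment; each point is the mean of three independent experiments.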

SGC-7901 [11] = assay: Antitumor activity against human SGC7901 cells xenografted in BALB/cA nu/nu mouse assessed as tumor growth inhibition at 4 mg/kg, po; assay type: functional; set-up: scale not given: the % may be the effect or the level left
Outline: (§5)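 Nude BALB/cA nu/nu mice, 4-5 weeks old, received 1 mm³ tumor fragments implanted sc into the right flank by trocar. At 100-200 mm³ they were randomized, six per group, and dosed po daily in vehicle; controls got vehicle alone. Calipers twice weekly; V = length×width²/2; RTV = Vt/V0; T/C (%) = mean RTV treated / mean RTV control ×100. Student t test.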

SMMC-7721 [12] = assay: Antitumor activity against human SMMC7721 cells xenografted in BALB/cA nu/nu mouse assessed as tumor growth inhibition at 1 to 4 mg/kg, po; assay type: functional, organism-based; outline: as §5
MOLT-4 = assay: Cytotoxicity against human MOLT4 cells after 72 hrs by MTT assay; assay type: functional, cell-based; settings: MOLT-4, 72 h; outline: as §2
K562 [13] = assay: Resistant factor, ratio of IC50 for multidrug-resistant human K562/A02 cells to IC50 for human K562 cells; assay type: functional; outline: as §3
MCF7 [14] = assay: Cytotoxicity against human MCF7 cells after 72 hrs […]; assay type: functional, cell-based; settings: MCF7, 72 h; outline: as §2
KB [15] = assay: Cytotoxicity against human KB cells after 72 hrs […]; assay type: functional, cell-based; outline: as §2
MDA-MB-231 = assay: Cytotoxicity against human MDA-MB-231 cells after 72 hrs […]; assay type: functional, cell-based; settings: MDA-MB-231, 72 h; outline: as §2
HeLa = assay: Cytotoxicity against human HeLa cells after 72 hrs […]; assay type: functional, cell-based; outline: as §2
[16] = Cytotoxicity against human 786-O cells after 72 hrs […]; assay type: functional, cell-based; settings: 786-0, 72 h; outline: as §2
SK-OV-3 [17] = assay: Cytotoxicity against human SKOV3 cells after 72 hrs by […]; assay type: functional, cell-based; settings: SK-OV-3, 72 h; outline: as §2
Mus musculus [18] = assay: Toxicity in BALB/cA nu/nu mouse assessed as change in body weight at 1 to 4 mg/kg, po; assay type: organism-based; set-up: dose 1-4 mg/kg, route oral; settings: in vivo; outline: as §4
SGC-7901 [19] = assay: Cytotoxicity against human SGC7901 cells after 72 hrs by SRB assay; settings: SGC-7901, 72 h
DU-145 = assay: Cytotoxicity against human DU145 cells after 72 hrs by […]; assay type: functional, cell-based; settings: DU-145, 72 h; outline: as §2
Mus musculus [20] = assay: Toxicity in BALB/cA nu/nu mouse assessed as mortality at 1 to 4 mg/kg, po; assay type: organism-based; set-up: dose 1-4 mg/kg, route oral; settings: in vivo; outline: as §4
[21] = Cytotoxicity against multidrug-resistant human MCF7/ADR cells by SRB assay; assay type: functional, cell-based; settings: NCI/ADR-RES; outline: as §1
MDA-MB-468 [22] = assay: Antitumor activity against human MDA-MB-468 cells xenografted in BALB/cA nu/nu mouse assessed as tumor growth inhibition at 1 to 4 mg/kg, po; assay type: functional, organism-based; outline: as §5
[23] = Cytotoxicity against human HO8910 cells after 72 hrs by […]; assay type: functional, cell-based; settings: HO-8910, 72 h; outline: as §2
SK-OV-3 [24] = assay: Antitumor activity against human SKOV3 cells xenografted in BALB/cA nu/nu mouse assessed as tumor growth inhibition at 4 mg/kg, po measured on day 21 postinfection; assay type: functional; set-up: scale not given: the % may be the effect or the level left; outline: as §5
PC-3 [25] = assay: Antitumor activity against human PC3 cells xenografted in BALB/cA nu/nu mouse assessed as tumor growth inhibition at 4 mg/kg, po measured on day 21 postinfection; assay type: functional, organism-based; set-up: dose 4 mg/kg; outline: as §5
HCT-15 = assay: Cytotoxicity against human HCT15 cells after 72 hrs […]; assay type: functional, cell-based; settings: HCT-15, 72 h; outline: as §2
SK-OV-3 [26] = assay: Antitumor activity against human SKOV3 cells xenografted in BALB/cA nu/nu mouse assessed as tumor growth inhibition at 2 mg/kg, po measured on day 21 postinfection; assay type: functional; set-up: scale not given: the % may be the effect or the level left; outline: as §5
Mus musculus [27] = assay: Systemic toxicity in BALB/cA nu/nu mouse at 1 to 4 mg/kg, po; assay type: organism-based; set-up: dose 1-4 mg/kg, route oral; settings: in vivo; outline: as §4
[28] = Cytotoxicity against human Rh30 cells after 72 hrs by […]; assay type: functional, cell-based; settings: SJRH30, 72 h; outline: as §2
SK-OV-3 [29] = assay: Antitumor activity against human SKOV3 cells xenografted in BALB/cA nu/nu mouse assessed as tumor growth inhibition at 1 mg/kg, po relative to control; assay type: functional; outline: as §5
Bel-7402 = assay: Cytotoxicity against human Bel7402 cells after 72 hrs by […]; assay type: functional, cell-based; settings: Bel-7402, 72 h; outline: as §2
PC-3 [30] = assay: Cytotoxicity against human PC3 cells after 72 hrs by […]; assay type: functional, cell-based; settings: PC-3, 72 h; outline: as §2
KB [31] = assay: Resistant factor, ratio of IC50 for multidrug-resistant human KB/VCR cells to IC50 for human KB cells; assay type: functional; outline: as §3
PC-3 [32] = assay: Antitumor activity against human PC3 cells xenografted in BALB/cA nu/nu mouse assessed as tumor growth inhibition at 2 mg/kg, po measured on day 21 postinfection; assay type: functional, organism-based; set-up: dose 2 mg/kg; outline: as §5

In the case of `CC(C)[C@]1(O)[C@H](Cl)[C@@H]2O[C@]23[C@]2(O[C@H]2C[C@H]2C4=C(CC[C@@]23C)C(=O)OC4)[C@]12CO2`, the IC50 (SK-OV-3 [1]) is reported as 140 nM, the IC50 (MDA-MB-468 [2]) is reported as 210 nM and the IC50 (PC-3 [3]) is reported as 470 nM.

In the case of `CC(C)[C@]12O[C@H]1[C@@H]1O[C@]13[C@]1(O[C@H]1C[C@H]1C4=C(CC[C@@]13C)C(=O)OC4)[C@]21CO1`, the IC50 (K562 [4]) is reported as 421 nM, the IC50 [5] is reported as 740 nM and the “Ratio IC50” value (MCF7 [6]) is reported as 2.53. For the same compound, the IC50 (U-251) was 657 nM, the Activity (Mus musculus [7]) was “Non-toxic” and the IC50 (SMMC-7721 [8]) was 350 nM. For the same compound, the IC50 (HCT-116) was 219 nM, the IC50 (MKN-28) was 2540 nM and the IC50 (A549) was 702 nM. For the same compound, the IC50 [9] was 907 nM, the Activity (Mus musculus [10]) was “Non-toxic” and the IC50 (SK-OV-3 [1]) was 100 nM. For the same compound, the Activity (MDR) was “Active”, the Activity (SGC-7901 [11]) was 75% and the Activity (SMMC-7721 [12]) was “inactive”. For the same compound, the IC50 (MOLT-4) was 251 nM, the “Ratio IC50” value (K562 [13]) was 1.76 and the IC50 (MCF7 [14]) was 360 nM. The IC50 (MDA-MB-468 [2]) was 180 nM, the IC50 (KB [15]) was 615 nM and the IC50 (PC-3 [3]) was 270 nM. It also gave an IC50 (MDA-MB-231) of 280 nM, an IC50 (HeLa) of 507 nM and an IC50 [16] of 386 nM. For the same compound, the IC50 (SK-OV-3 [17]) was 270 nM, the Activity (Mus musculus [18]) was “Non-toxic” and the IC50 (SGC-7901 [19]) was 175 nM. For the same compound, the IC50 (DU-145) was 256 nM, the Activity (Mus musculus [20]) was “Non-toxic” and the IC50 [21] was 910 nM. For the same compound, the Activity (MDA-MB-468 [22]) was “inactive”, the IC50 [23] was 538 nM and the Activity (SK-OV-3 [24]) was 97.4%. The Activity (PC-3 [25]) was “Active”, the IC50 (HCT-15) was 648 nM and the Activity (SK-OV-3 [26]) was 87.5%. For the same compound, the Activity (Mus musculus [27]) was “Non-toxic”, the IC50 [28] was 293 nM and the T/C (SK-OV-3 [29]) was 50.2%. The IC50 (Bel-7402) was 332 nM, the IC50 (PC-3 [30]) was 637 nM and the “Ratio IC50” value (KB [31]) was 0.77. For the same compound, the Activity (PC-3 [32]) was “Active”.

Compound `CC(C)[C@]12O[C@H]1[C@@H]1O[C@]13[C@]1(O[C@H]1C[C@H]1C4=C(CC[C@@]13C)C(=O)OC4)[C@@]21CO1` has an IC50 (SK-OV-3 [1]) of 1560 nM, an IC50 (MDA-MB-468 [2]) of 1920 nM and an IC50 (PC-3 [3]) of 2700 nM.

In the case of `CC(C)[C@]12O[C@H]1[C@@H]1O[C@@]13[C@@]1(C)CCC4=C(COC4=O)[C@]1(O)C[C@@H]1O[C@@]13[C@]21CO1`, the IC50 (SK-OV-3 [1]) is reported as 1860 nM, the IC50 (MDA-MB-468 [2]) is reported as 2370 nM and the IC50 (PC-3 [3]) is reported as 7340 nM.

Compound `CC(C)[C@]12O[C@H]1[C@@H]1O[C@]13[C@]1(O[C@H]1C=C1C4=C(CC[C@@]13C)C(=O)OC4)[C@]21CO1` has an IC50 (SK-OV-3 [1]) of 570 nM, an IC50 (MDA-MB-468 [2]) of 1140 nM and an IC50 (PC-3 [3]) of 1800 nM.
